Activity calls are given as the source filed them. No cut-off for these calls is given here.
What was measured:
[1] = Cytotoxicity against BHK cells by XTT assay; type: cell-based, Mesocricetus auratus; conditions: hamster
How it was run: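 Uninfected BHK cells were treated with a range of compound concentrations. Viability was read with an XTT colorimetric kit, where mitochondrial dehydrogenases form a coloured product read at 450 nm.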

Sindbis virus [2] = experiment: Antiviral activity against Sindbis virus replication in BHK cells at 10^-3 mM after 12 hrs by luciferase assay
Sindbis virus [3] = experiment: Antiviral activity against Sindbis virus replication in BHK cells after 12 hrs by luciferase assay; type: functional, organism-based
How it was run: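 BHK cells grown to confluency were infected with luciferase-reporter Sindbis virus (SIN-IRES-Luc) at MOI below 1. Medium containing compound below cytotoxic concentrations was then added, and cells were incubated 12 h at 37 °C. Luciferase was measured in cell extracts by luminometer. EC50 is the concentration giving a 50% reduction in virus production.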

[4] = Therapeutic index, ratio of EC50 for Sindbis virus to CC50 for BHK cells; type: cell-based; conditions: hamster, read-out: TI
How it was run: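 Therapeutic index was calculated as the […] (XTT viability of uninfected BHK cells).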

Sindbis virus [5] = experiment: Antiviral activity against Sindbis virus replication in BHK cells after 12 hrs by luciferase assay
[6] = in the assay text read “luciferase assay” for “XTT assay”

Row | Compound | CC50 [1] | Activity (Sindbis virus [2]) | EC50 (Sindbis virus [3]; [6]) | further results
1 | C1CSC(CC[C@@H]2COCCO2)SC1 | > 1 mM | inactive | – | –
2 | ClCCOC[C@H]1CO1 | > 1 mM | – | 1 mM | –
3 | ICC[C@@H]1COCCO1 | > 1 mM | – | 0.25 mM | –
4 | OC(CC[C@@H]1COCCO1)C[C@@H]1COCCO1 (stereo not given in full) | > 1 mM | inactive | – | –
5 | C1CSC(C[C@H]2COCCO2)(C[C@@H]2COCCO2)SC1 | > 1 mM | – | 0.029 mM | –
6 | C1CSC(C[C@H]2COCCO2)SC1 | > 1 mM | – | 1 mM | –
7 | C(C[C@H]1COCCO1)C[C@H]1COCCO1 | > 1 mM | inactive | – | –
8 | OC[C@H]1COCCO1 | > 5 mM | – | 1.5 mM | –
9 | C(CC[C@@H]1COCCO1)CC[C@@H]1COCCO1 | > 1 mM | – | 1.5 mM | –
10 | O=C(CC[C@@H]1COCCO1)C[C@@H]1COCCO1 | > 1 mM | inactive | – | –
11 | OCC[C@@H]1COCCO1 | > 1 mM | – | 1.4 mM | –
12 | OC[C@@H]1COCCO1 | > 1 mM | – | 0.0034 mM | selectivity ratio [4]: > 294
13 | OC(C[C@@H]1COCCO1)C[C@@H]1COCCO1 | > 1 mM | – | 0.67 mM | –
14 | O=C(CCC[C@@H]1COCCO1)C[C@@H]1COCCO1 | – | inactive | – | –
15 | CN(C)CCCN1c2ccccc2Sc2ccc(Cl)cc21 [CHLORPROMAZINE] | 0.1 mM | – | 0.0082 mM | –
16 | COc1ccc(CCN(C)CCC[C@](C#N)(c2ccc(OC)c(OC)c2)C(C)C)cc1OC | – | – | 1.3 mM | –
17 | OCC[C@H]1COCCO1 | > 1 mM | inactive | – | –
18 | ON=C(C[C@@H]1COCCO1)C[C@@H]1COCCO1 | > 1 mM | inactive | – | –
19 | C(C[C@@H]1COCCO1)C[C@@H]1COCCO1 | > 1 mM | – | 0.014 mM | selectivity ratio [4]: > 71
20 | ClCCOC[C@@H]1CO1 | > 5 mM | – | – | EC50 (Sindbis virus [5]): 1 mM
21 | c1ccc(CCCC[C@@H]2COCCO2)cc1 | > 1 mM | inactive | – | –
22 | O=C(C[C@@H]1COCCO1)C[C@@H]1COCCO1 | > 1 mM | inactive | – | –
23 | C1CSC(C[C@H]2COCCO2)(C[C@H]2COCCO2)SC1 | > 1 mM | inactive | – | –
24 | CC(O)[C@H]1COCCO1 (stereo not given in full) | 1 mM | – | 0.099 mM | –
25 | C1CSC(CC[C@@H]2COCCO2)(C[C@@H]2COCCO2)SC1 | > 1 mM | inactive | – | –
26 | CON=C(C[C@@H]1COCCO1)C[C@@H]1COCCO1 | > 1 mM | inactive | – | –
27 | C(C[C@@H]1COCCO1)C[C@H]1COCCO1 (mixture of isomers) | > 1 mM | inactive | – | –
28 | C(CC[C@@H]1COCCO1)C[C@@H]1COCCO1 | > 1 mM | – | 1.5 mM | –
29 | O=CC[C@H]1COCCO1 | > 5 mM | – | – | EC50 (Sindbis virus [3]): 0.46 mM
30 | OCCC[C@@H]1COCCO1 | > 1 mM | inactive | – | –

Reference: ChEMBL document CHEMBL1147175, “Synthesis of dioxane-based antiviral agents and evaluation of their biological activities as inhibitors of Sindbis virus replication” (Bioorg Med Chem, 2007)
